Assay results taken from ChEMBL document CHEMBL2429828, “Discovery of thiazolyl-phthalazinone acetamides as potent glucose uptake activators via high-throughput screening” (Bioorg Med Chem Lett, 2013).
Activity calls are given as the source filed them. The calls are words filed in the database; no cut-off is given here.

Key:
[1] = test system: L6; assay: Induction of glucose uptake in rat L6 cells pulsed with C14-deoxy glucose at 10 uM after 24 hrs in presence of insulin relative to control; format: functional
Summary of the method: (§1)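 L6 rat skeletal muscle cells grown in MEM alpha with 10% serum, differentiated at confluence in 2% serum, then serum-starved. Treated overnight; after 24 h, pulsed 10 min with 14C-deoxyglucose in presence of insulin. Uptake read by scintillation after lysis with Microscint PS.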

[2] = test system: L6; assay: Induction of glucose uptake in rat L6 cells pulsed with C14-deoxy glucose after 24 hrs in presence of insulin; format: functional, cell-based; details: L6, 24 h; summary of the method: as §1
[3] = molecular target: T1, Peroxisome proliferator-activated receptor gamma (Homo sapiens) (UniProt P37231); assay: Transactivation of GAL4 DNA binding domain-fused human PPAR-gamma ligand binding domain transfected in African green monkey CV1 cells after 24 hrs by luciferase reporter gene assay; format: cell-based; details: CV-1
T1 sequence (whole entry): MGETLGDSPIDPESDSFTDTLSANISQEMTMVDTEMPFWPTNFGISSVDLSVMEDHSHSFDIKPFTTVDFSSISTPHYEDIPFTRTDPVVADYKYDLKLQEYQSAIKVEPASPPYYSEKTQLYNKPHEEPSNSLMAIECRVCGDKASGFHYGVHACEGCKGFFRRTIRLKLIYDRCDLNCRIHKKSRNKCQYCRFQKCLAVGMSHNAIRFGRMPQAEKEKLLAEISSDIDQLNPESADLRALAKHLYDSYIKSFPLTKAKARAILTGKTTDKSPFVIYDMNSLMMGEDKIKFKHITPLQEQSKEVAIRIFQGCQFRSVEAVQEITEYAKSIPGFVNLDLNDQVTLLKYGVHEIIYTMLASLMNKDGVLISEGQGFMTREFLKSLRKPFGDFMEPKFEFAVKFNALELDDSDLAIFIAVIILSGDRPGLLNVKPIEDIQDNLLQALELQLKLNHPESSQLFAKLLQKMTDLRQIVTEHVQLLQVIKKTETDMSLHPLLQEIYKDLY
Summary of the method: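 CV-1 cells seeded at 25,000 cells/well, incubated overnight, then transiently co-transfected (Lipofectamine 2000) with Gal4-element luciferase reporter and GAL4 DBD–PPAR-γ LBD plasmid. Compounds added 6 h post-transfection for 24 h, then luminescence read. Values expressed as % of 1 µM rosiglitazone response (set as 100%). Triplicates, repeated twice.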

Row | Compound | fold change (FC) [1] | EC50 [2] [nM] | Activity [1] | Activity [3] [%]
1 | Cn1nc(CC(=O)Nc2ncc(-c3ccccc3)c(=O)[nH]2)c2ccccc2c1=O | 1.9 | 7470 |  | 
2 | NNC(=O)Cc1n[nH]c(=O)c2ccccc12 |  |  | inactive | 
3 | CN(C(=O)Cc1nn(C)c(=O)c2ccccc12)c1nc(-c2ccccc2)cs1 | 1.8 | 5960 |  | 
4 | Cn1nc(CC(=O)Nc2nccc(=O)[nH]2)c2ccccc2c1=O | 1.2 |  |  | 
5 | Cn1nc(CC(=O)NCc2n[nH]c(=O)c3ccccc23)c2ccccc2c1=O | 0.8 |  |  | 
6 | Cn1nc(CC(=O)Nc2nc(-c3ccccc3O)cs2)c2ccccc2c1=O | 1.3 |  |  | 
7 | O=C(Cc1nn(CCO)c(=O)c2ccccc12)Nc1nc(-c2ccccc2)cs1 | 0.8 |  |  | 
8 | Cn1nc(CC(=O)Nc2ccc(Cl)c(C(F)(F)F)c2)c2ccccc2c1=O | 2 | 2560 |  | 
9 | CN(CCOc1ccc(CC2SC(=O)NC2=O)cc1)c1ccccn1 (centres undefined) [ROSIGLITAZONE] | 1.8 | 4490 |  | 
10 | COc1ccc2c(oc3ccccc32)c1NC(=O)Cc1nn(C)c(=O)c2ccccc12 | 1.3 |  |  | 
11 | Cn1nc(CC(=O)Nc2nccc3ccccc23)c2ccccc2c1=O | 4.9 | 170 |  | 
12 | Cn1nc(CC(=O)Nc2ncc(-c3ccccc3)s2)c2ccccc2c1=O | 1.6 |  |  | 
13 | O=C(Cc1n[nH]c(=O)c2ccccc12)NNC(=O)c1nc(-c2ccccc2)cs1 | 0.9 |  |  | 
14 | O=C(O)Cc1nnc(O)c2ccccc12 |  |  | inactive | 
15 | O=C(O)CCCCC(=O)Nc1nc(-c2ccccc2)cs1 |  |  | inactive | 
16 | CCc1oc(NC(=O)Cc2nn(C)c(=O)c3ccccc23)nc1-c1ccccc1 | 1 |  |  | 
17 | CCOC(=O)c1sc(NC(=O)Cc2nn(C)c(=O)c3ccccc23)nc1C | 0.9 | 40 |  | 
18 | COC(=O)CCCCC(=O)N(C)c1nc(-c2ccccc2)cs1 | 1.2 |  |  | 
19 | Cn1nc(CC(=O)Nc2nc(-c3ccc(F)cc3)cs2)c2ccccc2c1=O | 2.7 |  |  | 

Row | Compound | fold change (FC) [1] | EC50 [2] [nM] | Activity [1] | Activity [3] [%]
20 | Cn1nc(CC(=O)Nc2nc(-c3ccccc3)cs2)c2ccccc2c1=O | 1.8 | 70 |  | 0.3
21 | CN(C(=O)CCCCC(=O)O)c1nc(-c2ccccc2)cs1 | 0.9 |  |  | 
22 | Cn1nc(CC(=O)Nc2nc(-c3ccc(Cl)cc3)cs2)c2ccccc2c1=O | 3.4 |  |  | 
23 | Cn1nc(CC(=O)Nc2nc(-c3ccc(Br)cc3)cs2)c2ccccc2c1=O | 3.6 | 100 |  | 
24 | Cn1nc(CC(=O)Nc2nc(-c3ccccc3)c(C(=O)O)s2)c2ccccc2c1=O | 1.3 |  |  | 
25 | Cn1nc(CC(=O)NC23CC4CC(CC(O)(C4)C2)C3)c2ccccc2c1=O | 0.7 |  |  | 
26 | Cc1sc(NC(=O)Cc2nn(C)c(=O)c3ccccc23)nc1-c1ccccc1 | 3.4 | 10 |  | 
27 | CCOC(=O)Cc1nn(CC(=O)c2ccccc2)c(=O)c2ccccc12 | 1.1 |  |  | 
28 | O=C(Cc1n[nH]c(=O)c2ccccc12)Nc1nc(-c2ccccc2)cs1 | 1.8 | 40 |  | 
29 | Cn1nc(CC(=O)Nc2cc(-c3ccc(F)cc3)on2)c2ccccc2c1=O | 1.3 |  |  | 
30 | Nc1nc(-c2ccccc2)cs1 |  |  | inactive | 
31 | O=C(O)Cc1nn(CC(=O)c2ccccc2)c(=O)c2ccccc12 | 0.9 |  |  | 
32 | Cc1sc(NC(=O)Cc2nn(C)c(=O)c3ccccc23)nc1-c1ccc(Br)cc1 | 3.4 | 3 |  | 
33 | CCOC(=O)c1sc(NC(=O)Cc2nn(C)c(=O)c3ccccc23)nc1-c1ccccc1 | 1.3 |  |  | 
34 | COc1ccc(-c2nc(NC(=O)Cc3nn(C)c(=O)c4ccccc34)sc2C)cc1 | 2.9 | 9 |  | 1
35 | CCOC(=O)CN(C(=O)Cc1nn(C)c(=O)c2ccccc12)c1nc(-c2ccccc2)cs1 | 1.9 | 280 |  | 
36 | CCOC(=O)Cc1nnc(O)c2ccccc12 |  |  | inactive | 
37 | Cn1nc(CC(=O)Nc2nc(-c3ccc(C(F)(F)F)cc3)cs2)c2ccccc2c1=O | 3.2 |  |  | 
38 | Cn1nc(CC(=O)Nc2nccs2)c2ccccc2c1=O | 1.7 | 120 |  | 
